Measured values taken from the EternaBench riboswitch data.

System: MS2 coat protein
Test: apparent Kd, MS2 coat protein; higher = weaker binding; RNA-MaP array; FMN 200 µM where present
Outline: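 Each design was made on Illumina sequencing-chip clusters by stalled E. coli RNA polymerase and titrated with SNAP-549-labelled MS2 coat protein from 0.7 or 1.5 nM, doubling to 3 µM, in the absence and then the presence of constant ligand. The buffer was 100 mM Tris-HCl pH 7.5, 80 mM KCl, 4 mM MgCl2, BSA, DTT, yeast tRNA and Tween-20. The apparent Kd is the median of filtered per-cluster fits of binding curves, with green signal normalised to red-channel RNA signal and control-cluster median Fmax.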

[1] = designed as: OFF switch for flavin mononucleotide, no ligand
[2] = ligand present: flavin mononucleotide, designed as: OFF switch for flavin mononucleotide
[3] = designed as: ON switch for flavin mononucleotide, no ligand
[4] = ligand present: flavin mononucleotide, designed as: ON switch for flavin mononucleotide

Sequence | apparent Kd [1] [nM] | apparent Kd [2] [nM] | apparent Kd [3] [nM] | apparent Kd [4] [nM]
GGACGCUAAGGAUAUACAUGAGGAUCACCCAUGUAGCCCGAAAGGGCGCGUUCCUUCUGUAGAAGGUGGCUAAA | 17 | 25.4 | – | –
UGUUGUAUUACAGGAUAUCUAUUAGGUUUAUUUAGAGAAGGGUAUUCACAUGAGGAUCACCCAUGUAUAUACGAGGAAGUUGUG | – | – | 56.2 | 63.3
CGUUCACAUGAGGAUCACCCAUGUCAGAUUUGGUCAGGAUAUGGUCGGCUUCCGCUAUUGCCAGAAGGGACUGUUG | – | – | 30.5 | 23.9
UUGAUAAGGAGAGGAUAUUGACAUGAGGAUCACCCAUGUACAUGGGAAUAUUUACUGAAUUCUUACGAGAAGGCUUACAUAUUU | 124 | 66.7 | – | –
CGCUCAAUUCUUUAGGUUAGAAUCAGAAGGCGUAACAUGAGGAUCACCCAUGUAUAGAAGUGUAACGAGGAUAUGAAUUGAGCG | 8.86 | 8.25 | – | –
GUUGGUGUAGAAGGAUAUUGGUGAUGCGUCUUGUACAUGAGGAUCACCCAUGUCACUCUGCACGCCGAGAAGGUCUGCAAAUGG | – | – | 70 | 48.1
AUUGUUCGAGAGAAGGGAACAUGAGGAUCACCCAUGUUACCUCACCUGGUGACGGAACUCCAAGUUCAGGAUAUCUCGAGCGAU | 5.63 | 8.59 | – | –
UGGACUGGGCAGAAGGGACAUGAGGAUCACCCAUGUCUUGGGCUACUUCAGUCAGGAUAUGCCCAAUAAAUAUCCGUGCAUCAA | 13.3 | 67.1 | – | –
UCCGCAAGUGAAGGAUAUACGGCUGAAGAGCCAGUAGAAGGUCACAUGAGGAUCACCCAUGUCUACCGCUACGAGAUAUUACAA | 19.1 | 59.5 | – | –
GCACGGUAUGUAGGAUAUGCAUAGCAUUGCUAUGCAGAAGGACAUGAGGAUCACCCAUGUAUGUAUUCCAUACUAAUCCCGUGC | 5.89 | 5.79 | – | –
GCUAGAGCAGGAUAUCUAGAUCCACACAUGAGGAUCACCCAUGUACAGUCGAAAGACUGAAGAGAAGGGCUCUAGC | 69.7 | 92.7 | – | –
CGCUAUUACAUGAGGAUCACCCAUGUAUAUAUUGUAUUUUCGUAGGAUAUGCAGAAGAUUAAAGUGCAGAAGGACGUAAUAGCG | – | – | 29.1 | 7.48
CGAAAUGAUAGAGGAUAUGUUAUACAUGAGGAUCACCCAUGUUUAAUGGGAUUAAUAAAUAUCUUACAGAAGGCUAUUCAAUCG | 32 | 20.7 | – | –
CGUGCUAUGUAGAAGGCAGAUCUGAUUCAGAUCUGAGGAUAUACAUGAGGAUCACCCAUGUUAUGCACCAGCACGAGAGUGCAC | – | 11.5 | – | –
GUCACCUCGUGAGGAUAUACAACACUGCUUCGGCAGUGUAUUAAGAUCACAUGAGGAUCACCCAUGUAGAAGGCACGAGCUGAU | 17.2 | 221 | – | –
AACUGACGACAUCAGUUGCGUAGGCAGGAUAUACAUGAGGAUCACCCAUGUGCAUGAUGCUACGAGUAGAAGGGCCGAGGCGAU | 6.77 | 13.4 | – | –
UUAUUAGCAGGAUAUAUCCACGACCACAUGAGGAUCACCCAUGUGGCCGCUUGAGGUUGUAUAGAAGGGCUUUAUU | 15.3 | 14.6 | – | –
UAAGAGCGAGGAUAUACGUCGCUGGUCCGGAUGGACGCAUGACAUGAGGAUCACCCAUGUAGAAGGCGCAAAAC | 22.9 | 73.3 | – | –
GGAUAGGUCAGAGGAUAUACGUGCUAGAGAUACUAGCAAAAUUUCCUCACAUGAGGAUCACCCAUGUAGAAGGCUGUCCUAUCG | 12.4 | 278 | – | –
UGUGUGUUUGUGAGGAUAUGCGCGCGGAAAUGUGUGUAGAAGGCACAUGAGGAUCACCCAUGUAAGGGCGCGCG | 596 | 439 | – | –
